A selection: hits, their analogues and other compounds. The true share with any hit is near 3%.
ABHD5 PLIN5 PPI: ABHD5-PLIN5 protein interaction inhibition; Q00G26+Q8WTS1; Split G. princeps luciferase complementation, luminescence, 4 h; inhibition, % at 4 µM; hit rate 0.78% among 360,000; AID 602281;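 active = inhibition above the mean inhibition across every tested compound plus 3 SD, cut at about 22% in these data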
B2AR ag: human beta-2 adrenergic receptor agonism by FAP | response, % (no concentration beside the values) | Am2.2-beta2AR cells, FAP receptor internalization, flow cytometry | hit rate 0.43% among 340,000 | P07550;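 active = response above a set limit, near 3 SD of response in nonfluorescent compounds, cut at about 42% in these data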
Target sequence (P07550 whole entry, looked up): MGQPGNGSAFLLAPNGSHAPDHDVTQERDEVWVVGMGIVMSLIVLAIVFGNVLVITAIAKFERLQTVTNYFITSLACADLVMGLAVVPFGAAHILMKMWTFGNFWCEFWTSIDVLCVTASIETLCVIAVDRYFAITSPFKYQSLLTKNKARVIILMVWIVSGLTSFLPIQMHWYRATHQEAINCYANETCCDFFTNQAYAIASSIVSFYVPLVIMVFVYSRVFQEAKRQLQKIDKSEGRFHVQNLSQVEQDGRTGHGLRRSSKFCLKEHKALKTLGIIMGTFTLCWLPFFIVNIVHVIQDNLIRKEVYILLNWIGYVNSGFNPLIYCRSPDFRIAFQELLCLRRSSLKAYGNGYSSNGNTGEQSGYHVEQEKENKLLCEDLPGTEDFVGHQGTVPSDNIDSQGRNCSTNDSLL
PfGluPho inh: PfG6PD (Plasmodium falciparum) enzyme inhibition | AID 504690 | PfGluPho enzyme, NADPH resazurin-diaphorase fluorescence | inhibition, % at 20 µM | hit rate 0.78% among 350,000;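 active = inhibition reaching at least a set limit at 20 µM in the primary screen, cut at about 59% in these data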
MC4R ag barr: agonists of human melanocortin 4 receptor (MC4R) beta-arrestin; hit rate 0.98% among 360,000; U2OS MC4R beta-arrestin complementation, luminescence; percent of melanotan II response, DMSO zero; activation, % at 8.9 µM;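 active = activation above a per-plate cutoff, the mean activation of sample wells on that plate plus 3 SD, cut at about 8% in these data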
Target sequence (P32245 whole entry, looked up): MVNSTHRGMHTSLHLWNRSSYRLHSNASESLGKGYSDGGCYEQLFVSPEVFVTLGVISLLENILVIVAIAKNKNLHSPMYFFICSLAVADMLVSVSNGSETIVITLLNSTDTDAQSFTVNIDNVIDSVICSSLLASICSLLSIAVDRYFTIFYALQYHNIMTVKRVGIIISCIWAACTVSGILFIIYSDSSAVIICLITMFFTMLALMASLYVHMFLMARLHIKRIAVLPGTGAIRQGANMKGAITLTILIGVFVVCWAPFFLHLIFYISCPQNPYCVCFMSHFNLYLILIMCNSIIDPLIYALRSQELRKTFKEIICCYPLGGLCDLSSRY
MC4R antag cAMP: human MC4R antagonism in cAMP assay | P32245 | MC4R-expressing cells, MTII-stimulated cAMP, LANCE TR-FRET | inhibition, % at 6.5 µM | hit rate 0.48% among 360,000 | AID 540295;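 active = inhibition above its plate's cutoff, the mean of tested wells on that plate plus 3 SD, cut at about 29% in these data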
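System: U2OS-MC4R stable cell line; Technique: Eu-cAMP/anti-cAMP TR-FRET, emission 671 nm; Repeats: single well per compound; Also added: Melanotan II; Dosing: one concentration, 6.5 µM nominal; Schedule: 30-min compound, 1-h challenge, 1-h detection, room temperature.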
Beta2AR ag CP1: agonists of human beta-2 adrenergic receptor; percent response (surface receptor), % at 10 µM; hit rate 25% among 1,100; AID 540358; shares compounds with B2AR ag; Am2.2-beta2AR cells, FAP surface receptor, flow cytometry; stronger effect = lower value;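 active = surface receptor percent response at or below 58%, roughly 3 SD from nonfluorescent compounds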
B2AR FAP counter: flagged in Am2.2 fluorescence counterscreen for beta-2AR agonists; shares compounds with B2AR ag; Am2.2 cells, FAP fluorogen flow cytometry; stronger effect = lower value; calls only at 10 µM; 1,100 tested, under 10 active; AID 588765;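 active = percent response below a set limit in fluorescence channel 1 and below 50% in channel 8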
PfG6PD confirm: PfG6PD inhibition, single-dose confirmed; shares compounds with PfGluPho inh; recombinant PfGluPho, NADPH-diaphorase-resazurin fluorescence; inhibition, % at 20 µM; hit rate 34% among 2,400; AID 504753;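 active = inhibition of at least 50% at 20 µM in any single replicate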
Diaph ctr 10uM: inhibits diaphorase or oxidizes, flagging false PfG6PD hits; shares compounds with PfGluPho inh; diaphorase-coupled resazurin reduction, fluorescence, NADPH 10 uM; inhibition, % at 20 µM; hit rate 39% among 820;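 active = average inhibition reaching 50% or more with the compound at 20 µM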;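 note: resorufin red fluorescence formed as diaphorase reduces resazurin using NADPH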
Diaphorase 30uM: diaphorase inhibition or oxidation at 30 uM NADPH. shares compounds with PfGluPho inh. Diaphorase/resazurin coupled assay, resorufin fluorescence. inhibition, % at 20 µM. hit rate 29% among 820;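 active = inhibition averaging 50% or more, tested at 20 µM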
U2OS cAMP counter: counter-screen for MC4R antagonists: nonselective cAMP signaling inhibitors. shares compounds with MC4R antag cAMP. inhibition, % at 6.5 µM. AID 602193. hit rate 26% among 1,600. parental U2OS, forskolin cAMP, LANCE TR-FRET;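 active = mean inhibition over triplicates above the low-control well mean plus 3 SD, set per campaign, cut at about 13% in these data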;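 note: signal is single emission at 671 nm which falls as cellular cAMP rises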
MC4R cAMP antag: human MC4R cAMP antagonism confirmation | shares compounds with MC4R antag cAMP | MC4R-expressing cells, MTII-stimulated cAMP, TR-FRET | inhibition, % at 6.5 µM | hit rate 27% among 1,600 | AID 602195; in the data active = inhibition above about 29%
MC4R barr ag: human MC4R beta-arrestin agonism confirmation. activation, % at 8.9 µM. U2OS MC4R beta-arrestin recruitment, luminescence; scaled DMSO 0%, Melanotan II 100%. hit rate 31% among 2,400. shares compounds with MC4R ag barr;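 active = mean activation across replicates above the hit cutoff set in the earlier primary screen, cut at about 8% in these data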
MOR DOR agonist: activates mu-delta opioid heterodimer, MC4R agonist counter-screen. shares compounds with MC4R ag barr. U2OS PathHunter beta-arrestin, beta-gal luminescence; percent of deltorphin B response, DMSO zero. activation, % at 9.2 µM. hit rate 5.8% among 2,400. AID 602194;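 active = mean activation across replicates exceeds the hit threshold derived in the earlier primary screen, cut at about 18% in these data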
ABHD5-PLIN5 conf: ABHD5-PLIN5 interaction inhibition, confirmed | shares compounds with ABHD5 PLIN5 PPI | biochemical ABHD5-PLIN5 interaction, luminescence | inhibition, % at 4 µM | hit rate 67% among 2,200; in the data active = inhibition above about 23%
HNF4 counter: active in HNF4 split-luciferase counter-screen for ABHD5-PLIN5 inhibitors. hit rate 77% among 2,200. shares compounds with ABHD5 PLIN5 PPI. HNF4 dimerization, luminescence, biochemical. AID 651674. inhibition, % at 4 µM;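 active = mean inhibition across replicate wells exceeding the computed hit threshold, cut at about 13% in these data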;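 note: light from luciferase halves that rejoin when HNF4 fusion proteins dimerize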
Numbers stand for hits; n = inactive; x = no result shown; ! = repeats disagree.

SMILES | ABHD5 PLIN5 PPI | B2AR ag | PfGluPho inh | MC4R ag barr | MC4R antag cAMP | Beta2AR ag CP1 | B2AR FAP counter | others
CN(C(=O)c1cnc(N2CCN(c3ncccn3)CC2)c2ccccc12)c1ccc(Cl)cc1 | n | n | 98 | n | n | x | x | PfG6PD confirm=n
Cn1nnnc1Sc1ncnc2scc(-c3cc4ccccc4o3)c12 | 29 | 53 | n | n | n | 57 | n | ABHD5-PLIN5 conf=71;HNF4 counter=77
Cc1ccccc1OCc1nc(-c2ccc(NC(=O)c3cccs3)cc2)no1 | n | n | n | 16 | n | n | n | MC4R barr ag=n;MOR DOR agonist=n
O=C(C[n+]1cccc(NC(=O)c2ccccc2)c1)c1ccc(NC(=O)c2ccccc2)cc1 | 24 | 72 | n | n | n | 47 | n | ABHD5-PLIN5 conf=n;HNF4 counter=n
COc1ccc(N2CSC3=C(C#N)C(c4cc(OC)c(OC)cc4OC)CC(=O)N3C2)c(OC)c1 (centres undefined) | n | n | 102 | n | n | x | x | PfG6PD confirm=74;Diaph ctr 10uM=n;Diaphorase 30uM=n
Cc1ccccc1NC(=O)COC(=O)c1ccc2c(c1)OCCO2 | n | n | n | n | n | x | x
CCOc1cc(/C=C2\CN(C)C/C(=C\c3ccc(O)c(OCC)c3)C2=O)ccc1O | 78 | 46 | n | n | n | n | n | ABHD5-PLIN5 conf=97;HNF4 counter=88
Cc1ccccc1OCc1n(CC(=O)OC2CC(C)CCC2C(C)C)c2ccccc2[n+]1C (centres undefined) | n | 108! | n | 23 | n | n | n | MC4R barr ag=41;MOR DOR agonist=27
CN(CCC#N)C(=O)COC(=O)c1c2c(nc3ccccc13)/C(=C\c1ccco1)CC2 | n | n | n | n | n | x | x
Cc1ccc(/C=C/C(=O)N2CCc3ccccc32)o1 | 24 | n | 85 | n | n | x | x | PfG6PD confirm=n;ABHD5-PLIN5 conf=n;HNF4 counter=50
Cc1ccccc1OCc1nc(-c2ccc(NC(=O)c3ccco3)cc2)no1 | n | n | n | 23 | n | n | n | MC4R barr ag=n;MOR DOR agonist=n
CCNc1nc(NCC)nc(-n2nc(C)cc2C)n1 | n | n | n | n | n | n | n
Cc1cc(C)c2c(=O)n(CC(=O)Nc3ccc(Cl)cc3)sc2n1 | 76 | n | 112 | n | n | x | x | PfG6PD confirm=96;Diaph ctr 10uM=n;Diaphorase 30uM=n;ABHD5-PLIN5 conf=41;HNF4 counter=108
COc1ccc(C2=CCCC2)c(OC)c1 | n | n | n | n | n | x | x
CC(C)CSc1nc2c(c(=O)[nH]c(=O)n2C)n1CC(O)COc1cccc2ccccc12 (centres undefined) | n | n | 64.1 | 14.3 | n | x | x | PfG6PD confirm=n;MC4R barr ag=n;MOR DOR agonist=n
O=C(O)c1ccc(C(=O)O)c(C(=O)c2ccc(NC(=O)c3ccccc3)cc2)c1 | n | n | n | n | n | x | x
Clc1ccc(Sc2oc(/C=N/n3cnnc3)cc2Br)cc1 | n | n | n | n | n | x | x
COc1ccccc1CNS(=O)(=O)c1ccc2c(c1)CCCN2C(C)=O | n | n | n | n | n | x | x
Cc1cccc(C)c1N1C(=O)c2cccc([N+](=O)[O-])c2C1=O | n | n | n | n | n | x | x
COc1cc(C(C)=O)ccc1OCC(O)CNCC(O)c1ccccc1 (centres undefined) | n | n | n | n | n | n | n
Cc1cc(C)c2c(=O)n(CC(=O)Nc3cccc(F)c3)sc2n1 | 44 | n | 110 | n | n | x | x | PfG6PD confirm=94;Diaph ctr 10uM=n;Diaphorase 30uM=n;ABHD5-PLIN5 conf=41;HNF4 counter=109
N=c1c(C(=O)NC2CCCCC2)cc2c(=O)n3ccccc3nc2n1CCc1ccccc1 | n | n | n | n | n | x | x
CCOC(=O)c1ccc(N=c2sc(C(=O)OC)cc(=O)n2-c2ccc(C(=O)OCC)cc2)cc1 | 34 | 48 | n | n | 32 | 50 | n | U2OS cAMP counter=n;MC4R cAMP antag=n;ABHD5-PLIN5 conf=92;HNF4 counter=88
Cc1ccc2nc(N(CCCN(C)C)C(=O)c3ccc(Br)s3)sc2c1 | 30 | 54 | n | n | n | n | n | ABHD5-PLIN5 conf=n;HNF4 counter=n
CCCCOc1cc(NCc2ccccc2)c2ncn(C(C)C)c2c1 | n | n | 73 | n | n | x | x | PfG6PD confirm=n
SMILES | ABHD5 PLIN5 PPI | B2AR ag | PfGluPho inh | MC4R ag barr | MC4R antag cAMP | Beta2AR ag CP1 | B2AR FAP counter | others
Cn1c(=O)cc(N2CCN(C(=O)c3ccco3)CC2)[nH]c1=O | n | n | n | n | n | x | x
CCCCCCCCCCOC(=O)Cn1c(COc2ccccc2C)[n+](C)c2ccccc21 | 24 | 68 | n | 49 | n | n | n | ABHD5-PLIN5 conf=n;HNF4 counter=n
O=C(Cc1cccs1)Nc1cccc(-c2nc3cc4ccccc4cc3[nH]2)c1 | n | n | 63.4 | 10.6 | n | x | x | PfG6PD confirm=n;MC4R barr ag=13.9;MOR DOR agonist=n
CC(C)c1nc2sc3c(NCc4ccccc4)ncnc3c2c2c1COC(C)(C)C2 | n | n | n | n | n | n | n
Cc1cc(C)n(-c2nc(NC(C)C)nc(NC(C)C)n2)n1 | n | n | n | n | n | n | n
NS(=O)(=O)c1ccc(CCNC(=O)c2ccccc2-c2ccccc2)cc1 | n | n | n | n | n | x | x
C=C(C)c1cccc(C(C)(C)NC(=O)NCc2ccc(OC)c(OC)c2)c1 | n | n | n | n | n | x | x
CCCC(=O)N(C1CC(C)C(C#N)(C#N)C1(C#N)C#N)N(C)C (centres undefined) | 36 | 43 | n | n | n | 34 | n | ABHD5-PLIN5 conf=59;HNF4 counter=101
CCOC(=O)c1cnc2ccc(C)cc2c1Sc1ccccc1C(=O)OC | n | n | 104 | n | n | x | x | PfG6PD confirm=48;Diaph ctr 10uM=n;Diaphorase 30uM=n
OCCN1CCN(CC(O)COc2ccc(C34CC5CC(CC(C5)C3)C4)cc2)CC1 (centres undefined) | 36 | 61 | n | n | n | n | n | ABHD5-PLIN5 conf=n;HNF4 counter=n
COc1ccc(NS(=O)(=O)c2ccc(N3CCCC3)c(N)c2)cc1 | n | n | n | n | n | x | x
Cc1ccc(OCCCCNC2CCCCC2)c(C)c1 | n | n | n | n | n | x | x
O=C(c1ccoc1)N1CCN(c2cc(-c3ccccc3)nc3cc(-c4ccccc4)nn23)CC1 | n | x | n | n | n | x | x

Source: PubChem BioAssay (several laboratories)
